Data from ChEMBL document CHEMBL4699497, “Synthesis of indole-tethered [1,3,4]thiadiazolo and [1,3,4]oxadiazolo[3,2-a]pyrimidin-5-one hybrids as anti-pancreatic cancer agents” (Bioorg Med Chem Lett, 2020).
pIC50: −log10 of the molar value.

Tested on: PANC-1
Assay: Cytotoxicity against human PANC1 cells assessed as reduction in cell viability measured after 48 hrs by MTS assay
Assay type: functional, cell-based
Conditions: for pIC50: PANC-1, 48 h
Outline: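 Human PANC-1 pancreatic cancer cells exposed to a range of doses of each compound for 48 h. Surviving cells quantified by MTS viability read-out, and IC50 derived from the dose-response curves.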

`O=c1c(-n2ccc3ccccc32)cnc2sc(-c3cccc(Cl)c3)nn12` gave a pIC50 of under 4.00.
Compound `O=c1c(-n2ccc3ccccc32)cnc2sc(-c3ccc(Cl)cc3)nn12` has a pIC50 of under 4.00.
Compound `Cc1cc2ccccc2n1-c1cnc2sc(-c3ccccc3)nn2c1=O` has a pIC50 of under 4.00.
`Cc1cc2ccccc2n1-c1cnc2oc(-c3ccc(Cl)cc3)nn2c1=O` was tested, and the inhibition was “Dose-dependent effect” and the pIC50 was 4.40.
In the case of `O=c1c(-n2ccc3ccccc32)cnc2oc(-c3ccccc3)nn12`, the inhibition was “Dose-dependent effect” and the pIC50 was 4.68.
`O=c1c(-n2ccc3ccccc32)cnc2oc(-c3ccccc3Cl)nn12` was tested, and the inhibition was “Dose-dependent effect” and the pIC50 was 5.11.
`Cc1cc2ccccc2n1-c1cnc2sc(-c3cccc(Br)c3)nn2c1=O` was tested, and the pIC50 was under 4.00.
In the case of `O=c1c(-n2ccc3ccccc32)cnc2oc(-c3ccc(Br)cc3)nn12`, the inhibition was “Dose-dependent effect” and the pIC50 was 4.04.
`O=c1c(-n2ccc3ccccc32)cnc2sc(-c3ccccc3)nn12` showed a pIC50 of under 4.00.
With `O=c1c(-n2ccc3ccccc32)cnc2sc(-c3ccc(Br)cc3)nn12` the pIC50 was under 4.00.
Work on `O=c1c(-n2ccc3ccccc32)cnc2sc(-c3cccc(Br)c3)nn12` yielded a pIC50 of under 4.00.
`O=c1c(-n2ccc3ccccc32)cnc2sc(-c3ccccc3Cl)nn12` showed a pIC50 of under 4.00.
`Nc1ccn([C@@H]2O[C@H](CO)[C@@H](O)C2(F)F)c(=O)n1` [GEMCITABINE] was tested, and the pIC50 was under 3.30.
`Cc1cc2ccccc2n1-c1cnc2sc(-c3ccccc3Cl)nn2c1=O` showed a pIC50 of under 4.00.
`Cc1cc2ccccc2n1-c1cnc2sc(-c3ccc(Br)cc3)nn2c1=O` showed a pIC50 of under 4.00.
With `O=c1c(-n2ccc3ccccc32)cnc2oc(-c3ccc(Cl)cc3)nn12` the inhibition was “Dose-dependent effect” and the pIC50 was 4.02.
